CHO-K1 Ca antag: nonselective inhibitor or artifact in parental CHO-K1 cells; ATP-induced calcium, Fluo-8 fluorescence; inhibition, % at 3 µM; 0.6% of 360,000 active;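 active = inhibition above a per-plate cutoff, the plate's mean sample inhibition plus 3 SD, cut at about 24% in these data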
M1 ag parental: nonselective activator or artifact in parental CHO-K1 cells; AID 602248; activation, % at 3 µM; Fluo-8 calcium fluorescence; scaled to maximal ATP response, vehicle zero; 0.48% of 360,000 active; in the data active = activation above about 15%;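 also: untransfected CHO-K1 host cells lacking M1 receptor as counterscreen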
OX1R antag-1: OX1R (human) antagonism | O43613 | OX1R-expressing cells, FRET antagonist read-out | inhibition, % at 6.6 µM | 1.8% of 330,000 active; in the data active = inhibition mostly above about 38%, no sharp cut-off; inactive = mostly below about 40%
Target sequence (O43613 whole entry, looked up): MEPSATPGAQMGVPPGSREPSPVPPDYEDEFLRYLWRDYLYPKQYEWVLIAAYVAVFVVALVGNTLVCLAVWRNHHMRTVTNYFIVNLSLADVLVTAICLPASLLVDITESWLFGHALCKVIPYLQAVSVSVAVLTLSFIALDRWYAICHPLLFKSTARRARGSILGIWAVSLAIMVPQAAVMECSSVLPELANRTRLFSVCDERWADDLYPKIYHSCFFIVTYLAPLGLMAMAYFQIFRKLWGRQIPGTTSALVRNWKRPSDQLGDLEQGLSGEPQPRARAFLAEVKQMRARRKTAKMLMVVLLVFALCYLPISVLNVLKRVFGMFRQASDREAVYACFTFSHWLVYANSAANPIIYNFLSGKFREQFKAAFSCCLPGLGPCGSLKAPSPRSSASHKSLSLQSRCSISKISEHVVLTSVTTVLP
M1 PAM parental: counter-screen for M1 PAMs: effect in parental CHO-K1 cells; AID 602247; activation, % at 3 µM; 0.02% of 360,000 active; ATP EC20, Fluo-8 calcium fluorescence; 0% at ATP EC20, 100% at ATP max;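 active = activation above the run cutoff, the mean activation of all test compounds plus 3 SD, cut at about 40% in these data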;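 also: peak over basal fluorescence ratio in a 140 s read after ATP addition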
OX1R antag-2: blocks the human orexin 1 receptor | inhibition, % at 5 µM | 0.43% of 330,000 active | O43613 | CHO/OX1R cells, Fluo-8 calcium fluorescence, orexin A;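 active = inhibition above its plate's threshold, mean inhibition of all tested compounds on the plate plus 3 SD, cut at about 37% in these data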
CHO parental Ca: counter-screen: ATP calcium response change in parental CHO cells; parental CHO-K1, ATP-induced calcium, Fluo-8 fluorescence; inhibition, % at 5.6 µM; 0.63% of 330,000 active; AID 463079;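 active = inhibition above that plate's mean sample inhibition plus 3 SD, cut at about 26% in these data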
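Test system: untransfected parental CHO cell line. Compound: one dose, 5.6 µM nominal. Detection: intracellular calcium via Fluo-8 no-wash fluorescent dye. Measure: % inhibition. Benchmarks: ATP-challenged DMSO wells low, unchallenged DMSO wells high.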
OX1R Ca confirm: confirmation of human orexin 1 receptor antagonists. shares compounds with OX1R antag-2. CHO/OX1R cells, orexin A calcium Fluo-8 fluorescence. inhibition, % at 5 µM. 38% of 1,100 active. AID 492963; in the data active = inhibition above about 29%
CHO Ca triplic: counter-screen: parental CHO calcium response change, triplicate; inhibition, % at 5.6 µM; parental CHO-K1, ATP-induced calcium, Fluo-8 fluorescence; 9.3% of 1,100 active; shares compounds with OX1R antag-2;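 active = inhibition above a per-plate limit, the mean inhibition of that plate's test compounds plus 3 SD, cut at about 25% in these data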
OX1R HTRF confirm: confirmation of human orexin 1 receptor antagonists, HTRF format | OX1R-expressing cells, HTRF antagonist assay | shares compounds with OX1R antag-1 | inhibition, % at 6.6 µM | 49% of 1,800 active | AID 492964; in the data active = inhibition above about 55%;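 also: CHO cells expressing OX1R stimulated with orexin A at about EC80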
CHO-K1 HTRF cnt: counter-screen for OX1R antagonists: effect in parental CHO-K1 cells; inhibition, % at 6.6 µM; shares compounds with OX1R antag-1; AID 493232; HTRF counterscreen; 48% of 1,800 active; in the data active = inhibition above about 17%
Numbers stand for hits; - = inactive; . = no result given. A selection: hits, their analogues and other compounds. The true share with any hit is near 2.9%.

SMILES | CHO-K1 Ca antag | M1 ag parental | OX1R antag-1 | M1 PAM parental | OX1R antag-2 | CHO parental Ca | OX1R Ca confirm | CHO Ca triplic | OX1R HTRF confirm | CHO-K1 HTRF cnt
Cc1nc2c(-c3ccccc3)c(C)nn2c(N)c1-c1ccccc1 | - | - | 81.0 | - | 46.4 | - | - | - | 78.6 | -
CSC1=NSC2=NC(=O)/C(=C/c3coc4ccccc4c3=O)C(=N)N12 | 34.7 | 45.4 | 77.7 | - | 65.9 | - | - | - | - | -
CCOc1ccc(CCNC(=O)COC(=O)Cn2nc(C)c([N+](=O)[O-])c2C)cc1OCC | - | - | - | - | - | - | . | . | . | .
Cc1onc(-c2ccccc2)c1C(=O)Nc1nc(-c2ccc(F)c(F)c2)cs1 | - | - | - | - | - | - | . | . | . | .
CCN(c1ccccc1)S(=O)(=O)c1ccc(Cl)c(NC(=O)CNC(C)c2ccccc2)c1 (stereo not drawn) | - | - | 28.1 | - | 50.1 | - | - | 37.4 | - | -
CC(C)CC1Nc2ncnc(N3CCCCC3)c2N(Cc2ccc(Br)cc2)C1=O (stereo not drawn) | - | - | - | - | - | - | . | . | . | .
COC(=O)c1sc(NC(=O)c2cc3c(s2)CCCC3)nc1C | - | - | 89.3 | - | 58.0 | - | - | - | 98.4 | -
CCN(CC)C(=O)CSc1nc2c(sc(=S)n2-c2ccccc2OC)c(=O)n1-c1ccccc1 | - | - | 75.7 | - | - | - | 38.5 | - | 69.2 | -
Cc1cc(C)c2c(n1)sc1c(=O)n(Cc3ccccc3Cl)nnc12 | - | - | . | - | . | . | . | . | . | .
COc1cccc(-c2nc(CS(=O)(=O)CC(=O)Nc3cc(OC)ccc3OC)c(C)o2)c1 | - | - | 78.4 | - | - | - | - | - | 84.9 | -
O=C(Nc1cccc(-c2nc3ccccc3s2)c1)c1ccc2c(c1)OCO2 | - | - | 86.7 | - | 44.2 | - | - | - | 94.1 | -
Cc1ccc(-n2nnnc2SCn2nnc3ccccc3c2=O)cc1 | - | - | - | - | - | - | . | . | . | .
Cc1ccc(NC(=O)Cn2ccc(=O)[nH]c2=O)cc1 | - | - | - | - | - | - | . | . | . | .
COC(=O)c1ccccc1NC(=O)CSc1nc(O)cc(=O)n1C1CCCC1 | - | - | 78.3 | - | - | - | 50.5 | - | 88.4 | -
O=C(NCCc1nc2ccccc2[nH]1)c1ccc(Cl)c([N+](=O)[O-])c1 | - | - | - | - | - | - | . | . | . | .
O=C(CN1C(=O)NC(c2ccccc2)(c2ccccc2)C1=O)NCCc1ccc(F)cc1 | - | - | 68.7 | - | - | - | 31.4 | - | 56.3 | -
CCc1nc2ccc(C(=O)NCc3ccccc3OC)cn2c1N(C)Cc1ccc(OC)cc1 | - | - | . | - | . | . | . | . | . | .
CC(=O)Nc1ccc(NC(=O)C(C)OC(=O)C(C)SCC(=O)Nc2ccc(F)cc2)cc1 (stereo not drawn) | - | - | 89.0 | - | - | - | 45.8 | - | 86.8 | -
COc1ccccc1OCC(=O)c1[nH]c(C)c(C(C)=O)c1C | - | - | 82.2 | - | - | - | 29.5 | 26.1 | - | 27.1
O=C(Cc1ccccc1)Nc1scc(-c2ccccc2)c1C(=O)N1CCOCC1 | - | - | - | - | - | - | . | . | . | .
O=C(O)c1cccc(S(=O)(=O)Nc2ccc(-c3ccccc3)cc2)c1 | - | - | - | - | - | - | . | . | . | .
COCCN(Cc1ccccc1)C(=O)Cc1ccc(OC)c(S(=O)(=O)N2CCOCC2)c1 | - | - | - | - | - | - | . | . | . | .
CCOC(=O)C1(C(=O)OCC)CCN(S(=O)(=O)c2ccccc2)CC1 | - | - | . | - | . | . | . | . | . | .
CCOC(=O)C1=C(C)N(C[C@@H]2CC[C@@H](Cc3ccc(-c4ccccc4)cc3)O2)C(=O)NC1C1CC1 (stereo partly drawn) | - | - | 34.0 | - | 50.8 | - | - | - | - | -
COc1cccc(C(=O)OC2CCCN(C)C2)c1 (stereo not drawn) | - | - | - | - | - | - | . | . | . | .
SMILES | CHO-K1 Ca antag | M1 ag parental | OX1R antag-1 | M1 PAM parental | OX1R antag-2 | CHO parental Ca | OX1R Ca confirm | CHO Ca triplic | OX1R HTRF confirm | CHO-K1 HTRF cnt
NC(=O)C1CN(C(=O)c2cccc(S(=O)(=O)N3CCc4ccccc43)c2)c2ccccc2O1 (stereo not drawn) | - | - | 69.0 | - | 51.9 | - | 37.4 | - | 67.0 | -
CC(C)c1ccc(CC(=O)N2CCC2(C)C(=O)Nc2cccc(C#N)c2)cc1 (stereo not drawn) | - | - | . | - | . | . | . | . | . | .
O=C(NC(Nc1ncc(S(=O)(=O)c2ccc([N+](=O)[O-])cc2)s1)(C(F)(F)F)C(F)(F)F)c1ccc(Cl)cc1 | - | - | 119.6 | - | - | - | 30.1 | 65.0 | 57.8 | 35.7
COc1ccc(/C=N/NC(=O)Cn2nnc3ccccc32)cc1OC | - | - | - | - | - | - | . | . | . | .
C[C@H](O)CNC(=O)c1[nH]cnc1C(=O)Nc1cccc(Cl)c1 | - | - | . | - | . | . | . | . | . | .
N#Cc1ccccc1NC(=O)CSC1=Nc2ccccc2C2CC=NN12 (stereo not drawn) | - | - | 84.6 | - | - | - | - | - | - | -
CC(=O)Nc1cc(-c2ccc(N3CCN(C)CC3)cc2)cn2c(-c3ccc(S(C)(=O)=O)cc3)cnc12 | - | - | . | - | . | . | . | . | . | .
COc1ccc(CNC(=O)CN(C(=O)c2csnn2)c2cccc3ccccc23)cc1 | - | - | - | - | - | - | . | . | . | .
CCOC(=O)C1CCN(c2cc3c(cc2NC(=O)c2ccccc2OCC)n(C)c(=O)n3C)CC1 | - | - | 35.0 | - | - | - | - | - | - | -
COCCN(Cc1nc2ccccc2c(=O)[nH]1)C(=O)COc1c(C)cc(Cl)cc1C | - | - | 58.4 | - | 39.2 | - | - | - | 70.1 | -
COc1cc(CN2C[C@@H](CO)O[C@@H](n3cnc4c(N5CCOCC5)ncnc43)C2)cc(OC)c1OC | - | - | . | - | . | . | . | . | . | .
Cc1nc2ccc3nc(NC(=O)c4ccco4)sc3c2s1 | - | - | 72.1 | - | 61.5 | - | - | - | 84.4 | -
CCc1cc(C(=O)OCC(=O)N2CCC(c3ccccc3)=N2)sc1C | - | - | 80.1 | - | 54.3 | - | 78.1 | - | 91.6 | -
Cc1c(NS(=O)(=O)c2cccc(C(=O)OCC(=O)N(C)C3CCCCC3)c2)c(=O)n(-c2ccccc2)n1C | - | - | 98.3 | - | 37.3 | - | 57.6 | - | 89.7 | -
Cc1nc2ccc(C(=O)Nc3ccc4c(c3)OCC(=O)N4)cn2c1N(C)C(=O)CCc1ccccc1 | - | - | . | - | . | . | . | . | . | .
Cc1[nH]oc(=O)c1N=Nc1ccc2[nH]c(=O)[nH]c2c1 | - | - | - | - | - | - | . | . | . | .

Screens from PubChem BioAssay.
